Laboratory results reported in ChEMBL document CHEMBL4765301, “Discovery of novel TNNI3K inhibitor suppresses pyroptosis and apoptosis in murine myocardial infarction injury” (Eur J Med Chem, 2020).
Calls of active or inactive are those of the source. The rule behind the calls is not given here.

Experiments:
H9c2 [1] = assay: Inhibition of OGD-induced apoptosis in rat H9c2 cells assessed as reduction in caspase1 level at 0.5 to 1 uM by immunofluorescence staining based fluorescence microscopy; format: functional, cell-based; conditions: dose 0.5-1 µM
Summary of the method: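 In OGD-exposed H9c2 cells treated with 0.5 or 1.0 µM inhibitor, intracellular distribution and co-localisation of caspase-1 and NLRP3 were assessed by immunofluorescence microscopy.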

[2] = Toxicity in C57BL/6 mouse assessed as effect on morphology of main organs at 25 mg/kg, ip administered for 28 days and observed on day 28 by H and E staining based fluorescence microscopy; format: organism-based; conditions: in vivo, 672 h, time 28 day
Summary of the method: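 Main organs of MI-model C57BL/6 mice, given 25 mg/kg ip every two days or sham-operated, examined by H&E staining of tissue sections for morphology.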

H9c2 [3] = assay: Inhibition of OGD-induced apoptosis in rat H9c2 cells assessed as reduction in proIL-1beta level at 0.5 to 1 uM by Western blot analysis; format: functional, cell-based; conditions: dose 0.5-1 µM
Summary of the method: (§1)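 H9c2 cells under OGD were treated with saline or 0.5 or 1.0 µM inhibitor. Cells were trypsinised, washed in cold PBS, lysed in RIPA with sonication and centrifuged 30 min. Total protein was quantified and separated by SDS-PAGE, then transferred to PVDF. Blots were probed with primary and secondary antibodies and detected by ECL.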

Mus musculus [4] = assay: In vivo inhibition of TNNI3K in C57BL/6 mouse assessed as p38 phosphorylation at 25 mg/kg, ip administered for 28 days and measured on day 28 by immunohistochemical staining based fluorescence microscopy; format: functional, organism-based; conditions: time 28.0 day
Summary of the method: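 Male C57BL/6 mice (5-6 weeks) with LAD-ligation MI; sham, saline or 25 mg/kg ip every two days, n=4, 28 days. Heart sections given EDTA (pH 8.0) or citrate (pH 6.0) microwave antigen retrieval, then primary antibody 30-40 min at 37°C. Detection by HRP polymer secondary with DAB (IHC) or fluorescent secondary (IF). Positive cells were quantified.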

H9c2 [5] = assay: Inhibition of OGD-induced apoptosis in rat H9c2 cells assessed as reduction in GSDMD level at 0.5 to 1 uM by Western blot analysis; format: functional, cell-based; conditions: dose 0.5-1 µM; summary of the method: as §1
[6] = molecular target: Receptor tyrosine-protein kinase erbB-2 (Homo sapiens) (UniProt P04626); assay: Inhibition of recombinant human HER2 (676 to end residues) assessed as residual activity at 1 uM using poly(Glu, Tyr) 4:1 as substrate incubated for 40 mins by [gamma-33P]-ATP scintillation counting based radiometry assay relative to control
Receptor tyrosine-protein kinase erbB-2 (Homo sapiens), sequence (P04626 whole entry): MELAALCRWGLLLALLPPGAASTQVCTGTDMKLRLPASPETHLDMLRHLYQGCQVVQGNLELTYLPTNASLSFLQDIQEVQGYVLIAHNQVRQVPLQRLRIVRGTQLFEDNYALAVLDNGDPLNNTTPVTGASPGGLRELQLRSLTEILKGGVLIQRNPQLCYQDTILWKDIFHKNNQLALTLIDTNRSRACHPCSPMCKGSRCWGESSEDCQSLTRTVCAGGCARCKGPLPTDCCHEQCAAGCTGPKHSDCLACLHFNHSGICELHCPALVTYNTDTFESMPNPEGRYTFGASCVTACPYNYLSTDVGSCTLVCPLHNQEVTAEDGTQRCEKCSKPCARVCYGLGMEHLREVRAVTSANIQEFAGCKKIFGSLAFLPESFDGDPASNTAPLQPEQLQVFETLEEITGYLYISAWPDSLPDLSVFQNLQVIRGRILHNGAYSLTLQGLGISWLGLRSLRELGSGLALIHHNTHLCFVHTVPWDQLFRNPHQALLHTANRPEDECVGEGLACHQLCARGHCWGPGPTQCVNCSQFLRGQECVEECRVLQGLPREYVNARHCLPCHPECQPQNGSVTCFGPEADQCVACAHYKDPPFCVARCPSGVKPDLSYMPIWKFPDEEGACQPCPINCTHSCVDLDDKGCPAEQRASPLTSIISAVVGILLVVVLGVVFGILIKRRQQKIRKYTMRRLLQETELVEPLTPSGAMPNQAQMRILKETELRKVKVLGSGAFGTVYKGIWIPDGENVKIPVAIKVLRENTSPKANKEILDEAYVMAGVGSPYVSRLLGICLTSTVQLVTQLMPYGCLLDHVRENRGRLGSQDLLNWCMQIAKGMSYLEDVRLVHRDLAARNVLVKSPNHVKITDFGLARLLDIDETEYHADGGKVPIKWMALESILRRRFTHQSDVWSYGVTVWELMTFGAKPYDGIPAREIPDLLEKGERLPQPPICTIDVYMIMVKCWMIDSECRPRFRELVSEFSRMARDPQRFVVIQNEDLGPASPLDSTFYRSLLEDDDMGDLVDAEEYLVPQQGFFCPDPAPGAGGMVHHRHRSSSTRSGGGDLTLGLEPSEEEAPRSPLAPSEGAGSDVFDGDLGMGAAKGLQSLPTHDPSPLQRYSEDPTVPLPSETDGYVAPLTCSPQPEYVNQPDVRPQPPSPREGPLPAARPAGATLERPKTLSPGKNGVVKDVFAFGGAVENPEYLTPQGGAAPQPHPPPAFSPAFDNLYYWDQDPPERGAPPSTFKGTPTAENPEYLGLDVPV

[7] = molecular target: Mitogen-activated protein kinase 1 and 3 (ERK2 and ERK1) (Rattus norvegicus) (UniProt P63086+P21708); assay: Inhibition of ERK1/2 phosphorylation in rat H9c2 cells at 0.5 to 1 uM by Western blot analysis; format: cell-based; conditions: dose 0.5-1 µM; summary of the method: as §1
Mitogen-activated protein kinase 1 and 3 (ERK2 and ERK1) (Rattus norvegicus), sequence (P21708 whole entry, looked up): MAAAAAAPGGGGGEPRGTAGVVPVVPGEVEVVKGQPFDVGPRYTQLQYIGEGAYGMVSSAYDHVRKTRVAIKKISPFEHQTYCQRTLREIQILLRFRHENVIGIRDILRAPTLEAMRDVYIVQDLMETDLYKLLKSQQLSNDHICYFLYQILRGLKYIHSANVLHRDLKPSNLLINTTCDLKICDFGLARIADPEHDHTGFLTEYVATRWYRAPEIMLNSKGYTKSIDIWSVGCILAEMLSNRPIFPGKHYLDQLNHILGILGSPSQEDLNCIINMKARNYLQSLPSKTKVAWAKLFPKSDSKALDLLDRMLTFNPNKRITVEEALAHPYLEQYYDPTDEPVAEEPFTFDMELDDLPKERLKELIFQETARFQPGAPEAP
Mitogen-activated protein kinase 1 and 3 (ERK2 and ERK1) (Rattus norvegicus), sequence (P63086 whole entry, looked up): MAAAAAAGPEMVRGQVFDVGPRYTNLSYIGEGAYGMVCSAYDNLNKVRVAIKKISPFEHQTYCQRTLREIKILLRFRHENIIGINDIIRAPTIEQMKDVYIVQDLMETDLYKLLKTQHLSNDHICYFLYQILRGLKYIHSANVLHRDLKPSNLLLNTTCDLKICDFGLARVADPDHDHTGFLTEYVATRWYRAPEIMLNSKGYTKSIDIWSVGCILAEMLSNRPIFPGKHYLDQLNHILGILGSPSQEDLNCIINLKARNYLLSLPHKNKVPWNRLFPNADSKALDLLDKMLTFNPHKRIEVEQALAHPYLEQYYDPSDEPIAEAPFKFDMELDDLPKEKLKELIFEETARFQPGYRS

Mus musculus [8] = assay: Cardioprotective activity in C57BL/6 mouse model of myocardial infarction assessed as reduction in infarct area at 25 mg/kg, ip administered for 28 days and measured on day 28 by TTC staining based fluorescence microscopy; format: functional, organism-based; conditions: time 28.0 day
Summary of the method: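 Male C57BL/6 mice (5-6 weeks); MI by permanent LAD ligation under ip ketamine (100mg/kg)/xylazine (10mg/kg) with ventilation; sham group operated without LAD occlusion. Post-MI mice randomised to sham, normal saline or inhibitor groups (n=4); 25 mg/kg given ip every two days. Hearts assessed after 28 days: TTC staining (infarct yellow-white, viable red), Masson's trichrome (blue collagen) and H&E.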

H9c2 [9] = assay: Inhibition of OGD-induced apoptosis in rat H9c2 cells assessed as late apoptotic cells at 1 uM incubated for 24 hrs by annexinV-FITC and PI staining based flow cytometry analysis (reference value: 9 %); format: functional
H9c2 [10] = assay: Cytoprotective activity against OGD-induced cell death in rat H9c2 cells assessed as cell viability at 1 uM incubated for 24 hrs by MTT assay (reference value: 42.08 to 49.11 %); format: functional; conditions: read-out: Activity
H9c2 [11] = assay: Inhibition of OGD-induced apoptosis in rat H9c2 cells assessed as necrotic cells at 0.5 uM incubated for 24 hrs by annexinV-FITC and PI staining based flow cytometry analysis (reference value: 2.45 %); format: functional
H9c2 [12] = assay: Cytoprotective activity against OGD-induced cell death in rat H9c2 cells assessed as cell viability at 10 uM incubated for 24 hrs by MTT assay (reference value: 42.08 to 49.11 %); format: functional; conditions: read-out: Activity
[13] = molecular target: Vascular endothelial growth factor receptor 1 (Homo sapiens) (UniProt P17948); assay: Inhibition of recombinant human FLT1 (783 to end residues) assessed as residual activity at 1 uM using KKKSPGEYVNIEFG as substrate incubated for 40 mins by [gamma-33P]-ATP scintillation counting based radiometry assay relative to control
Vascular endothelial growth factor receptor 1 (Homo sapiens), sequence (P17948 whole entry): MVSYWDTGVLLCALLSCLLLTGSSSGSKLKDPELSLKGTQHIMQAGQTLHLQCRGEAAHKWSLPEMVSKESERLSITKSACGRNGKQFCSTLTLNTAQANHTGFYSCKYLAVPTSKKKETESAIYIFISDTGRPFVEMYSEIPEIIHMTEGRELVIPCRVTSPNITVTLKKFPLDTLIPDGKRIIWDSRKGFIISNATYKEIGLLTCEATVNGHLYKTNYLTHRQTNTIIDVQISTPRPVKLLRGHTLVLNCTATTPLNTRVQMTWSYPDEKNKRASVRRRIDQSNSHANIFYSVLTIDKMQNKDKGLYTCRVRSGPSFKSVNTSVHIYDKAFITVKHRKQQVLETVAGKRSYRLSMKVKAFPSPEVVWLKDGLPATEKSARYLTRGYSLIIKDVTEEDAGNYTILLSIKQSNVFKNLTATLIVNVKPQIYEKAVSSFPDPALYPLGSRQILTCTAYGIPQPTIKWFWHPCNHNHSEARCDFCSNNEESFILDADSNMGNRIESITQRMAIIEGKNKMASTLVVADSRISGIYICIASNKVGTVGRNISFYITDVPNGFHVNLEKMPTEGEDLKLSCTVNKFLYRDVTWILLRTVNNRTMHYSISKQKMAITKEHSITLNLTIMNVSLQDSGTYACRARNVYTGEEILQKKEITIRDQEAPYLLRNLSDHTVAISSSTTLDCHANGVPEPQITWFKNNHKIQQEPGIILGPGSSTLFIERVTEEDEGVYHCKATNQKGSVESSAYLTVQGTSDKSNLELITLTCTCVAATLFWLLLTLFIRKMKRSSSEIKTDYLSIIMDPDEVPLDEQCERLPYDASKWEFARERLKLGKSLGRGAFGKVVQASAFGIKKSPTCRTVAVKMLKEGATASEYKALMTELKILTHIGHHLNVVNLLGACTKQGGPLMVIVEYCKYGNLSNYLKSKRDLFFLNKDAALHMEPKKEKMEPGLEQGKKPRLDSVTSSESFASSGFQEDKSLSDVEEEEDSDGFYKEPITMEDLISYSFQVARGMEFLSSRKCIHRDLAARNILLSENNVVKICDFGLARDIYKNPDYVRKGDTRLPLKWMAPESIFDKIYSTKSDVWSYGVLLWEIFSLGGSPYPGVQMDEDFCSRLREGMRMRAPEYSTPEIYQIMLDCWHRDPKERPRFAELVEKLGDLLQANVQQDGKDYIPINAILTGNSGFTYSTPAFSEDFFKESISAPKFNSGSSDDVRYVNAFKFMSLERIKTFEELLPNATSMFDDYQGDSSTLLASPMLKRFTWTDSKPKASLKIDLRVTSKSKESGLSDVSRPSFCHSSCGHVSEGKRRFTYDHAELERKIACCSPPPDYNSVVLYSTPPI

[14] = molecular target: T1, Serine/threonine-protein kinase TNNI3K (Rattus norvegicus) (UniProt Q7TQP6); assay: Inhibition of TNNI3K in rat H9c2 cells assessed as reduction in p38 phosphorylation at 0.5 to 1 uM by Western blot analysis; format: cell-based; conditions: dose 0.5-1 µM; summary of the method: as §1
T1 sequence (whole entry): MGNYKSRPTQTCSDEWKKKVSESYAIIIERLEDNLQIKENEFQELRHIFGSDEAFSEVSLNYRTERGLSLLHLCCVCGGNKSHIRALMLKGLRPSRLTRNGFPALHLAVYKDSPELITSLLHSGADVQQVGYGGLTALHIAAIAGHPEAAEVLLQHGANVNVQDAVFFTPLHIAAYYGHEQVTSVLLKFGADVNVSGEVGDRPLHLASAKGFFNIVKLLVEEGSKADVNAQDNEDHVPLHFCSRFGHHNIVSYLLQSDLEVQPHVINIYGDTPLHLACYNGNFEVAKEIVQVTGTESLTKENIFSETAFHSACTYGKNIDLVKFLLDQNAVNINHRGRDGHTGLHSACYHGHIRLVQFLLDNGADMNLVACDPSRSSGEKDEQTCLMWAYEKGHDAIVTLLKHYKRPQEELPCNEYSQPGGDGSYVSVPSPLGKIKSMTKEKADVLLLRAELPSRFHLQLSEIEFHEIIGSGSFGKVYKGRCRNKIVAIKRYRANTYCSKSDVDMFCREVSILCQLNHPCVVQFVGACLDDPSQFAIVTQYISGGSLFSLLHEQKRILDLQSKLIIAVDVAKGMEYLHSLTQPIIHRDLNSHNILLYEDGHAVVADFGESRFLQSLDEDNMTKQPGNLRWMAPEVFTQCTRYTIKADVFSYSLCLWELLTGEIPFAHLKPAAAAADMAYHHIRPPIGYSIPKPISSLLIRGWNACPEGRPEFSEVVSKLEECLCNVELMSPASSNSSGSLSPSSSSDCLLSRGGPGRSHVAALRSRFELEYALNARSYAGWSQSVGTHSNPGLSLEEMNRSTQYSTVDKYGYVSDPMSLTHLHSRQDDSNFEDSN

H9c2 [15] = assay: Inhibition of OGD-induced apoptosis in rat H9c2 cells assessed as reduction in cytochromeC level by Western blot analysis; format: functional, cell-based; conditions: dose 0.5-1 µM; summary of the method: as §1
H9c2 [16] = assay: Inhibition of OGD-induced apoptosis in rat H9c2 cells assessed as reduction in ASC level at 0.5 to 1 uM by Western blot analysis; format: functional, cell-based; conditions: dose 0.5-1 µM; summary of the method: as §1

CN(C)CCCN1CCc2c(sc3ncnc(Nc4ccc(N(C)C)c(NC(=O)c5ccco5)c4)c23)C1
inhibition (H9c2 [1]): Active
Activity [2]: Non-Toxic
inhibition (H9c2 [3]): inactive
inhibition (Mus musculus [4]): Active
inhibition (H9c2 [5]): inactive
Activity [6]: 96%
inhibition [7]: inactive
Activity (Mus musculus [8]): Active
inhibition at 1 µM (H9c2 [9]): 5.02%
viability at 1 µM (H9c2 [10]): 73.8%
inhibition at 0.5 µM (H9c2 [11]): 2.24%
viability at 10 µM (H9c2 [12]): 89%
Activity [13]: 91%
inhibition [14]: Active
inhibition (H9c2 [15]): Dose-dependent effect
inhibition (H9c2 [16]): Active
